Rows were chosen to be rich in hits. Some 2% of all compounds tested hit in one or more screens of this group.
LMPTP inh: LMPTP (human) inhibition; P24666; recombinant LMPTP-A, OMFP fluorogenic substrate, fluorescence intensity; inhibition, % at 20 µM; 0.22% of 360,000 active; AID 651560;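 active = compounds that cut the enzyme signal by at least half of the control window in the single-dose screen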
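Assay system: LMPTP-A enzyme. Input: 0.625 nM LMPTP-A final. Probe or stimulus: 400 µM OMFP. Compound dosing: single 20 µM dose. Schedule: 50 min dark incubation at room temperature. Detection: fluorescence intensity of OMFP turnover product. Read-out: percent inhibition versus substrate-only and uninhibited controls. Benchmarks: no-enzyme low control, uninhibited high control.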
Rpn11 inh: blocks the human proteasome subunit Rpn11 | 0.59% of 360,000 active | human 26S proteasome, Ub4-pepOG fluorescence polarization; 20S core pre-blocked with epoxomicin | inhibition, % at 20 µM;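 active = inhibition at 20 µM, scaled to each plate's controls, above about 33%, limit read from the data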
Scp-1 inhibitor: Scp-1 (human) phosphatase inhibition. Recombinant Scp1, phosphopeptide, malachite green phosphate absorbance. AID 493091. inhibition, % at 20 µM. 0.88% of 340,000 active. Q9GZU7;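 active = inhibition above about 50% at 20 µM, limit read from the data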
Target sequence (Q9GZU7 76-261 limits assumed): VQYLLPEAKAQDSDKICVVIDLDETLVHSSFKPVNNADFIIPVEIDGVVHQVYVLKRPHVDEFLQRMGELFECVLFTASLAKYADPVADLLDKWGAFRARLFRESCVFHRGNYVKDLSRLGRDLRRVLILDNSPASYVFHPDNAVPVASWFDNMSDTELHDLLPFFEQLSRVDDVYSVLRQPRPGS
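Material: truncated SCP-1 phosphatase (76-261aa) / Buffer or medium: 50 mM Tris acetate pH 5.5, 0.005% Tween-20, 10 mM MgCl2 / Compound dosing: one concentration, 20 µM, with 1.0% DMSO / Incubation: 45 min room-temperature reaction, 5 min colour, 30 min stabiliser / Detection: colorimetric free-phosphate detection, absorbance 630 nm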
STEP block: blocks human striatal-enriched tyrosine phosphatase; P54829; recombinant STEP, OMFP fluorogenic substrate, fluorescence; inhibition, % at 20 µM; 0.25% of 360,000 active; AID 588621;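 active = inhibition at 20 µM, scaled per plate between control wells, above about 37%, limit read from the data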
Target sequence (P54829 whole entry, looked up): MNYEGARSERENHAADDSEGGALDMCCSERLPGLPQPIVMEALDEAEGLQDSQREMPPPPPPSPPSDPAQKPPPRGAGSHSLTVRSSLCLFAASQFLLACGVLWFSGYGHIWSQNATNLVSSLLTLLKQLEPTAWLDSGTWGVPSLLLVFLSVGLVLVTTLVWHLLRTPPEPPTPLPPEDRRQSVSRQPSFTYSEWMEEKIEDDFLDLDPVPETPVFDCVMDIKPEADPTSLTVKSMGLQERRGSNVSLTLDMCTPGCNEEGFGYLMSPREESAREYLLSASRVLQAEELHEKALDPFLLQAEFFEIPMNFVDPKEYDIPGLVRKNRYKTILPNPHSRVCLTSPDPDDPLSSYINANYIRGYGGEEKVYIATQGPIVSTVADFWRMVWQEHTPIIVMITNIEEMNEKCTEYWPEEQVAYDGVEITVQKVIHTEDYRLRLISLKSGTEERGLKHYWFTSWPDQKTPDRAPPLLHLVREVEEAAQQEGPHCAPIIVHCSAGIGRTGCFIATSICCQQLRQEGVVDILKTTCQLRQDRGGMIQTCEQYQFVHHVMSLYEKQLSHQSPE
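Test system: STEP tyrosine phosphatase / Reagent: OMFP at 25 µM / Doses: 20 µM, 1% DMSO / Read-out: percent inhibition scaled to no-enzyme and uninhibited-enzyme controls, plate-pattern corrected / Detection: FITC-channel fluorescence of OMFP product / Medium: Bis-Tris buffer pH 6.0, 2.5 mM DTT, 0.005% Tween 20 / Schedule: 20 min at room temperature, dark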
DNMT1 inh: blocks human DNA methyltransferase DNMT1; DNMT1 molecular beacon, Hinp1I cleavage, fluorescence; AID 588458; 0.83% of 360,000 active; inhibition (reported as % activation of signal), % at 10 µM; in the data active = inhibition above about 50%
Scp-1 conf: Scp-1 (human) inhibition, single-dose confirmed | shares compounds with Scp-1 inhibitor | recombinant SCP-1 catalytic domain, phosphate release, malachite green absorbance | inhibition, % at 20 µM | 61% of 2,500 active
MG interference: interferes with malachite green readout, flagging false Scp-1 hits. apparent inhibition (interference), % at 20 µM. 2,500 tested, under 10 active. shares compounds with Scp-1 inhibitor. Colorimetric interference counterscreen, malachite green absorbance 630 nm;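 note: compounds added after enzyme reaction finished so only phosphate colour detection is probed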
Scp1 DSF: validation of human Scp-1 inhibitors by thermal shift binding; AID 540329; thermal shift relative to vanadate control, % at 40 µM; 25% of 1,500 active; shares compounds with Scp-1 inhibitor; Recombinant SCP1, Sypro Orange thermal shift Tm;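 active = substances whose mean melting-temperature shift, as a percentage of the reference inhibitor's shift, reaches about 5.3%, limit read from the data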
Each line names hits and unclear results; the compound was inactive in the other large screens (follow-up assays come after a bar, where shown).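 Rule for the calls, unless noted: active = inhibition of at least 30% at 20 µM; inactive = the rest.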

COC(=O)c1sccc1NC(=O)CSc1ccccc1N	Scp-1 inhibitor 58 | Scp-1 conf inactive | MG interference inactive
O=C(O)/C=C/c1cnc2ccccc2c1	Scp-1 inhibitor 55 | Scp-1 conf inactive | MG interference inactive
CC1CCC(NC(=O)C(NS(=O)(=O)c2ccc(Br)cc2)C(C)C)CC1 (stereo unspecified)	none (no result: Scp-1 inhibitor)
O=C(O)c1cc(S(=O)(=O)N2CCN(S(=O)(=O)c3ccc4ccccc4c3)CC2)ccc1Br	Scp-1 inhibitor 59 | Scp-1 conf 63 | MG interference inactive | Scp1 DSF 8.7
O=C(O)CN1C(=O)/C(=C2\C(=O)N(Cc3ccccc3Cl)c3ccccc32)SC1=S	Scp-1 inhibitor 82, STEP block 52 | Scp-1 conf 62 | MG interference inactive | Scp1 DSF 16
CC(=O)Nc1nc2c(ccc3ccccc32)s1	Scp-1 inhibitor 72 | Scp-1 conf inactive | MG interference inactive
CCOC(=O)c1cn(-c2ccc(F)c(F)c2F)c2c(F)c(F)c(F)cc2c1=O	none
CC(=O)Nc1ccc(S(=O)(=O)/N=C2/NC(=O)/C(=C\c3ccco3)S2)cc1	Scp-1 inhibitor 53, DNMT1 inh 51 | Scp-1 conf 54 | MG interference inactive | Scp1 DSF 10
CCc1cccc(NS(=O)(=O)c2ccc3c(c2)NC(=O)CC(=O)N3)c1	none | Scp-1 conf inactive | MG interference inactive
CC(=O)c1ccc(NC(=O)c2noc3c2CCC3)cc1	Scp-1 inhibitor 62 | Scp-1 conf 54 | MG interference inactive | Scp1 DSF inactive
CCCc1ccc(C(=O)NC(=O)c2ccccc2O)cc1	Scp-1 inhibitor 67, STEP block 48 | Scp-1 conf 89 | MG interference inactive | Scp1 DSF inactive
COc1ccc2cc(C(=O)NCc3ccco3)c(=Nc3ccc(C(=O)O)cc3)oc2c1	Scp-1 inhibitor 63 | Scp-1 conf 34 | MG interference inactive | Scp1 DSF inactive
CCOc1ccc(N2CC(C(=O)Nc3cccc(S(=O)(=O)N4CCCCC4)c3)CC2=O)cc1 (stereo unspecified)	none
COc1ccccc1N1CCN(C(=O)C(C)CS(=O)(=O)c2ccc3c(c2)NC(=O)CS3)CC1 (stereo unspecified)	Scp-1 inhibitor 59 | Scp-1 conf 63 | MG interference inactive | Scp1 DSF inactive
Cc1cccc(OCC(=O)NCC(=O)N=Nc2c(O)[nH]c3ccc([N+](=O)[O-])cc23)c1	Scp-1 inhibitor 59 | Scp-1 conf inactive | MG interference inactive
C[n+]1ccc(C(=O)Nc2ccccc2Cl)cc1	Scp-1 inhibitor 98 | Scp-1 conf 90 | MG interference inactive | Scp1 DSF inactive
O=C(COc1ccc2oc(-c3ccco3)cc(=O)c2c1)N1CCCCC1	Scp-1 inhibitor 60 | Scp-1 conf 44 | MG interference inactive | Scp1 DSF inactive
CCOC(=O)N1CCN(S(=O)(=O)N2CCCC(C(=O)NCCc3ccc(C)cc3)C2)CC1 (stereo unspecified)	none
CC(=O)NC(CC(=O)OCC(=O)c1ccc(NC(=O)CC(C)C)cc1)c1ccccc1 (stereo unspecified)	Scp-1 inhibitor 52 | Scp-1 conf 60 | MG interference inactive | Scp1 DSF inactive
CCOC(=O)/C=C1\CN(Cc2cc(OC)c(OC)c(OC)c2)S(=O)(=O)c2ccc(C(F)(F)F)cc21	Scp-1 inhibitor 88 | Scp-1 conf 57 | MG interference inactive | Scp1 DSF inactive
COc1ccccc1NS(=O)(=O)c1cc(NC(=O)C(C)(C)C)ccc1N1CCOCC1	none
O=C(N/N=C\c1cc(Br)c(Br)o1)c1cncc(Br)c1	none
O=C(N/N=C/c1ccc(F)c(F)c1)c1cc2c(s1)-c1ccccc1CC2	Scp-1 inhibitor 62.1 | Scp-1 conf 42.4 | MG interference inactive | Scp1 DSF inactive
COc1ccccc1C(=O)NCC(=O)OC(C)C(=O)N1CCOCC1 (stereo unspecified)	Scp-1 inhibitor 60 | Scp-1 conf inactive | MG interference inactive
O=C(Cn1ncc2c1-c1ccccc1OC2)N1CCc2ccccc21	none
CC(C)(CC1(C)NC(=O)NC1=O)OCc1ccccc1 (stereo unspecified)	none
CCOC(=O)c1c(NC(=O)COc2ccc3ccc(=O)oc3c2)sc(C(=O)N(C)C)c1C	none
O=C(Cc1cccs1)Nc1nc2c(ccc3ccccc32)s1	none
N#Cc1ccsc1NC(=O)COC(=O)CCS(=O)(=O)c1ccccc1	Scp-1 inhibitor 50 | Scp-1 conf 69 | MG interference inactive | Scp1 DSF 5.7
CCc1ccc(C2CC(=O)N(c3cccc(F)c3)C3=C2C(=O)OC3)cc1 (stereo unspecified)	none
Cc1nn(CCc2nn[nH]n2)c2nc(-c3ccccc3)cc(C(F)(F)F)c12	Scp-1 inhibitor 64 | Scp-1 conf 71 | MG interference inactive | Scp1 DSF inactive
O=C(COc1ccc2oc(-c3ccccc3)cc(=O)c2c1)NCc1ccco1	Scp-1 inhibitor 82 | Scp-1 conf 59 | MG interference inactive | Scp1 DSF inactive
Clc1ccc(-c2nnc3sc(-c4ccc(Br)o4)nn23)c(Cl)c1	none
O=C(Nc1ccc(Cc2ccncc2)cc1)c1cccc([N+](=O)[O-])c1	none
CCCCC1CCC(C(=O)Nc2ccc(N3CCOCC3)cc2N2CCOCC2)CC1 (stereo unspecified)	none
COc1ccccc1-c1ccc(/C=C2\C=CC(=O)O2)o1	none (not shown: Rpn11 inh)
COc1cc(/C=C2\C(=N)N3N=C(S(C)(=O)=O)SC3=NC2=O)ccc1OCCOc1ccc(C)cc1	Scp-1 inhibitor 67 | Scp-1 conf 36 | MG interference inactive | Scp1 DSF 9.7
C=C(C)C(=O)Nc1cccc(C2=NOC3(C2)C[C@H](C(N)=O)N(C(=O)c2ccccc2C(=O)c2ccccc2)C3)c1 (stereo partly specified)	Scp-1 inhibitor 84, DNMT1 inh 97 | Scp-1 conf 78 | MG interference inactive | Scp1 DSF inactive
Cc1nc(N)sc1-c1csc(NCc2ccccc2)n1	none
COc1cccc(CNC(=O)[C@@H]2CCCN2C(=O)[C@@H]2CCCN2C(=O)OC(C)(C)C)c1	none (no result: Rpn11 inh, Scp-1 inhibitor, STEP block, DNMT1 inh)
